Source: ChEMBL document CHEMBL4680124, “2-Styryl-4-aminoquinazoline derivatives as potent DNA-cleavage, p53-activation and in vivo effective anticancer agents” (Eur J Med Chem, 2020)

Tests used:
Assay type in all cases: functional, cell-based
PC-3 = experiment: Cytotoxicity against human PC-3 cells assessed as reduction in cell viability preincubated for 48 hrs and measured after 4 hrs by MTT assay
DU-145 = experiment: Cytotoxicity against human DU145 cells expressing mutant type p53 assessed as reduction in cell viability preincubated for 48 hrs and measured after 4 hrs by MTT assay
Method in brief: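 MTT assay. Cells grown in DMEM (T24, MGC-803, A549, HL-7702), RPMI-1640 (DU145) or DMEM-F12 (PC-3), each with 10% FBS. Exposed to 1.25–20 µM in medium with 1% DMSO for 48 h, then MTT for 4 h. Formazan dissolved in DMSO and read at 570 nm. Five wells per concentration; means ± SD of independent repeats.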

T-24 = experiment: Cytotoxicity against human T-24 cells […] assessed as reduction in cell viability preincubated for 48 hrs and measured after 4 hrs by MTT assay
A549 = experiment: Cytotoxicity against human A549 cells expressing wild type p53 assessed as reduction in cell viability preincubated for 48 hrs and measured after 4 hrs by MTT assay
MGC-803 = experiment: Cytotoxicity against human MGC-803 cells expressing mutant type p53 assessed as reduction in cell viability preincubated for 48 hrs and measured after 4 hrs by MTT assay
L02 = experiment: Cytotoxicity against human HL-7702 cells expressing wild type p53 assessed as reduction in cell viability preincubated for 48 hrs and measured after 4 hrs by MTT assay

Compound	IC50 (PC-3) [µM]	IC50 (DU-145) [µM]	IC50 (T-24) [µM]	IC50 (A549) [µM]	IC50 (MGC-803) [µM]	IC50 (L02) [µM]
CCN(CC)CCCNc1nc(/C=C/c2ccc3c(c2)OCO3)nc2ccccc12	> 100	> 100	> 100	> 100	> 100	> 100
Clc1ccc2nc(/C=C/c3ccc4c(c3)OCO4)nc(NCCN3CCCCC3)c2c1	> 100	> 100	9.22	> 100	14.7	> 100
CN(C)CCNc1nc(/C=C/c2ccc3c(c2)OCO3)nc2ccccc12	> 100	> 100	66.4	> 100	> 100	57.8
CCN(CC)CCCNc1nc(/C=C/c2ccc([N+](=O)[O-])cc2)nc2ccc(Cl)cc12	6.89	8.12	7.12	76.4	7.37	15
COc1ccc(/C=C/c2nc(NCCN(C(C)C)C(C)C)c3cc(Cl)ccc3n2)cc1OC	> 100	> 100	14.8	> 100	15.6	> 100
COc1ccc(/C=C/c2nc(NCCN(C)C)c3ccccc3n2)cc1OC	> 100	> 100	> 100	> 100	> 100	> 100
CC(C)N(CCNc1nc(/C=C/c2ccc3c(c2)OCO3)nc2ccccc12)C(C)C	> 100	> 100	17.5	> 100	11.3	21.2
CC(C)N(CCNc1nc(/C=C/c2ccc3c(c2)OCO3)nc2ccc(Cl)cc12)C(C)C	10.6	8.78	7.46	> 100	8.57	> 100
CN(C)CCNc1nc(/C=C/c2ccc([N+](=O)[O-])cc2)nc2ccc(Cl)cc12	8.02	6.76	6.97	> 100	4.68	71.3
CN(C)CCNc1nc(/C=C/c2ccc([N+](=O)[O-])cc2)nc2ccccc12	51.1	15.7	8.95	33.9	14.4	18
CCN(CC)CCCNc1nc(/C=C/c2ccc(OC)c(OC)c2)nc2ccc(Cl)cc12	6.25	5.35	3.51	> 100	8.42	5.17
CN(C)CCNc1nc(/C=C/c2ccc3c(c2)OCO3)nc2ccc(Cl)cc12	> 100	> 100	9.61	> 100	9.46	> 100
COc1ccc(/C=C/c2nc(NCCCN(C)C)c3cc(Cl)ccc3n2)cc1OC	> 100	> 100	> 100	> 100	> 100	> 100
COc1ccc(/C=C/c2nc(NCCN3CCOCC3)c3cc(Cl)ccc3n2)cc1OC	> 100	> 100	91.8	> 100	> 100	> 100
COc1ccc(/C=C/c2nc(NCCN3CCOCC3)c3ccccc3n2)cc1OC	> 100	> 100	> 100	> 100	> 100	> 100
NCCCCNc1nc(/C=C/c2ccc3c(c2)OCO3)nc2ccccc12	> 100	> 100	41.2	> 100	24.6	> 100
CCN(CC)CCNc1nc(/C=C/c2ccc3c(c2)OCO3)nc2ccccc12	33.9	16.3	8.68	46.9	9.88	20.7
O=[N+]([O-])c1ccc(/C=C/c2nc(NCCN3CCOCC3)c3ccccc3n2)cc1	> 100	> 100	> 100	> 100	> 100	> 100
CC(C)N(CCNc1nc(/C=C/c2ccc([N+](=O)[O-])cc2)nc2ccccc12)C(C)C	> 100	> 100	14.2	> 100	29.1	8.96
CCN(CC)CCNc1nc(/C=C/c2ccc(OC)c(OC)c2)nc2ccccc12	50.3	31.4	30.2	> 100	> 100	> 100
COc1ccc(/C=C/c2nc(NCCN3CCCCC3)c3cc(Cl)ccc3n2)cc1OC	21.2	17.2	7.64	> 100	13.5	13.9

Compound	IC50 (PC-3) [µM]	IC50 (DU-145) [µM]	IC50 (T-24) [µM]	IC50 (A549) [µM]	IC50 (MGC-803) [µM]	IC50 (L02) [µM]
COc1ccc(/C=C/c2nc(NCCCN(C)C)c3ccccc3n2)cc1OC	> 100	> 100	88.4	> 100	> 100	> 100
COc1ccc(/C=C/c2nc(NCCN(C(C)C)C(C)C)c3ccccc3n2)cc1OC	20.3	15	6.5	38.8	15.5	> 100
C(=C\c1nc(NCCN2CCOCC2)c2ccccc2n1)/c1ccc2c(c1)OCO2	> 100	> 100	> 100	> 100	> 100	> 100
CCN(CC)CCNc1nc(/C=C/c2ccc3c(c2)OCO3)nc2ccc(Cl)cc12	14.2	7.56	8.17	> 100	11.1	15.9
O=[N+]([O-])c1ccc(/C=C/c2nc(NCCN3CCCCC3)c3ccccc3n2)cc1	25.6	> 100	36.2	28.2	27.6	> 100
CN(C)CCCNc1nc(/C=C/c2ccc3c(c2)OCO3)nc2ccccc12	> 100	25.4	8.81	> 100	14	14.5
CN(C)CCCNc1nc(/C=C/c2ccc3c(c2)OCO3)nc2ccc(Cl)cc12	> 100	> 100	8.12	> 100	17.2	> 100
O=[N+]([O-])c1ccc(/C=C/c2nc(NCCN3CCCCC3)c3cc(Cl)ccc3n2)cc1	> 100	> 100	34.3	41.1	20	> 100
CCN(CC)CCNc1nc(/C=C/c2ccc(OC)c(OC)c2)nc2ccc(Cl)cc12	> 100	> 100	12.2	> 100	16.8	91.2
CC(C)N(CCNc1nc(/C=C/c2ccc([N+](=O)[O-])cc2)nc2ccc(Cl)cc12)C(C)C	> 100	> 100	56.6	> 100	17.3	> 100
CCN(CC)CCCNc1nc(/C=C/c2ccc([N+](=O)[O-])cc2)nc2ccccc12	15.4	12.3	5.42	> 100	8.25	5.3
Clc1ccc2nc(/C=C/c3ccc4c(c3)OCO4)nc(NCCN3CCOCC3)c2c1	> 100	> 100	38.3	> 100	> 100	> 100
COc1ccc(/C=C/c2nc(NCCN3CCCCC3)c3ccccc3n2)cc1OC	78.5	71.6	10.5	82.7	33.2	19.8
CN(C)CCCNc1nc(/C=C/c2ccc([N+](=O)[O-])cc2)nc2ccccc12	> 100	24.4	9.16	59.5	15.7	21.4
COc1ccc(/C=C/c2nc(NCCCCN)c3cc(Cl)ccc3n2)cc1OC	> 100	20	7.82	50.5	14.1	> 100
NCCCCNc1nc(/C=C/c2ccc3c(c2)OCO3)nc2ccc(Cl)cc12	> 100	50.3	5.65	9.82	10.3	> 100
COc1ccc(/C=C/c2nc(NCCCCN)c3ccccc3n2)cc1OC	> 100	> 100	30.9	> 100	70.5	> 100
CCN(CC)CCNc1nc(/C=C/c2ccc([N+](=O)[O-])cc2)nc2ccccc12	> 100	> 100	> 100	> 100	> 100	44.5
C(=C\c1nc(NCCN2CCCCC2)c2ccccc2n1)/c1ccc2c(c1)OCO2	12.2	8.53	6.38	39.6	10.7	9.91
NCCCCNc1nc(/C=C/c2ccc([N+](=O)[O-])cc2)nc2ccc(Cl)cc12	> 100	> 100	5.62	10	9.16	> 100
CCN(CC)CCNc1nc(/C=C/c2ccc([N+](=O)[O-])cc2)nc2ccc(Cl)cc12	> 100	12.4	11	> 100	7.12	> 100
